Screens: PubChem BioAssay, several laboratories
This is a sample that favours compounds with a hit; in the whole collection about 9.4% have one here.
T cruzi inh = T. cruzi replication inhibition. T. cruzi beta-gal in NIH3T3, luminescence, 90 h. inhibition, % (no concentration beside the values). hit rate 1.4% among 300,000;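 active means mean inhibition across valid replicates above about 55%, limit read from the data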;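 further: signal also drops with host cell toxicity which is not excluded here; 0% = plate median of DMSO wells and 100% = zero luminescence signal; higher percent means less beta-gal luminescence so fewer parasites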
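Incubation – ≥90 h infection period, 3 h prior cell attachment · System – NIH/3T3 fibroblasts plus reporter T. cruzi · Doses – compound pinned at 50 nL/well, DMSO · Read-out basis – percent inhibition of parasite-derived β-gal signal · Signal – luminescent β-galactosidase signal after 60 min lysis · Also added – 5000 T. cruzi trypomastigotes/well · Medium – Low-serum DMEM with 2% FBS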
SKKanGAS inh = blocks kanamycin growth of S. pyogenes SKKanGAS strain. hit rate 1.3% among 300,000. BacTiter-Glo, 6 h. inhibition, % at 7.5 µM;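 active means mean replicate score, as percent of positive control median, at least 50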;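 further: strain carries kanamycin resistance gene driven by streptokinase promoter and grows in 40 µg/ml kanamycin; loss of luminescence reflects streptokinase promoter inhibition or plain growth inhibition; 0% = median of DMSO wells and 100% = positive control at its reference dose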
Mdm2 MdmX PPI = disrupts the human Mdm2-MdmX interaction. O15151+Q00987. SaOS-2 split-luciferase Mdm2/MdmX complementation, luminescence. inhibition, % at 8 µM. hit rate 3% among 330,000;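 active means inhibition of at least 50% at 8 µM in the primary screen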
Target sequence (O15151 whole entry, looked up): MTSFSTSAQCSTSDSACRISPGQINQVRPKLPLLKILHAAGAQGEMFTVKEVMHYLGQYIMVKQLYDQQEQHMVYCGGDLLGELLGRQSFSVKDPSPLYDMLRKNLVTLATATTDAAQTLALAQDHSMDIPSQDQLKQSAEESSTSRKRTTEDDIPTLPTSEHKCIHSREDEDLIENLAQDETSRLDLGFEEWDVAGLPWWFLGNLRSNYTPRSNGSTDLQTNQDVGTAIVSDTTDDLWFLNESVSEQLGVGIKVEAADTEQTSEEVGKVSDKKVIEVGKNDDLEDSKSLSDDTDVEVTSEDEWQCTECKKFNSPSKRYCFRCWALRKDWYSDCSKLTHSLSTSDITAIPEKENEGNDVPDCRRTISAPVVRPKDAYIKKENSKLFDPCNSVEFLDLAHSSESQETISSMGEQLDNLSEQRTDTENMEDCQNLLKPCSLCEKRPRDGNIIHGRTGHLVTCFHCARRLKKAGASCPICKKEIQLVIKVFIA
Target sequence (Q00987 whole entry, looked up): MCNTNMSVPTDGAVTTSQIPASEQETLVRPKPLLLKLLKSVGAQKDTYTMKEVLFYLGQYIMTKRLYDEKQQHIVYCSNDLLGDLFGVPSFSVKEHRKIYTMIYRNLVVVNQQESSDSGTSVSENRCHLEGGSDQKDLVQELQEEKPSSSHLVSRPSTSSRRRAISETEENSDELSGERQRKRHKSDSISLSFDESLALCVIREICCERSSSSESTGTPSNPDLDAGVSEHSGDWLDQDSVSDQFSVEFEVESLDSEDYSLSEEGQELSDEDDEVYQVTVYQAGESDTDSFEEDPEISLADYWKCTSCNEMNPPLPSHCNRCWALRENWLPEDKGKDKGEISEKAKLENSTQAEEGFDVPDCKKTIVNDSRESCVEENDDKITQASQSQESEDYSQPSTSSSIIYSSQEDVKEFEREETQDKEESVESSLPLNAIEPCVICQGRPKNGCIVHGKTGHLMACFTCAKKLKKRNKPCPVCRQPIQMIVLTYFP
Beta cell apopt = beta cell apoptosis inhibition; INS-1E cytokine-induced death, ATP luminescence, 48 h; percent of positive-control rescue, neutral wells zero; protection from apoptosis, % (test concentration not listed); hit rate 0.8% among 300,000;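 active means Every replicate reaches about 75%, or at least half do and their mean reaches it too, limit read from the data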;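 further: 0% = cytokine-treated negative control wells and 100% = positive control rescue; higher means more ATP so stronger rescue from cytokine killing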
Lmaj promast = reduces viability of Leishmania major promastigotes | resazurin fluorescence viability | inhibition, % at 10 µM | hit rate 9% among 200,000; in the data active means inhibition above about 50%;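 further: promastigotes grown with compound for 44 hours at 28 °C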
CSC inhib = blocks cancer stem cells | cancer stem cell-like cells viability, luminescence | inhibition, % at 7.5 µM | AID 2717 | hit rate 1.1% among 300,000; in the data active means inhibition above about 75%; tested in HMLE shEcad cells
* marks the source's active call; other numbers are inactive results; / = not tested or not shown.

SMILES	T cruzi inh	SKKanGAS inh	Mdm2 MdmX PPI	Beta cell apopt	Lmaj promast	CSC inhib
COc1ccc(NC(=O)Nc2ccc3c(c2)C(=O)N([C@H](C)CO)C[C@H](C)[C@@H](CN(C)C(=O)Nc2c(C)noc2C)O3)cc1	/	/	-3.9	2.2	/	/
COCCCNc1nc2nonc2nc1N(C)CC1CCCN1C (stereo not given)	-11.1	-8.1	-4.2	4.7	-4.0	-20.3
Cc1sc(-c2ccncc2)nc1OC(=O)c1ccc(F)cc1F	-17.3	-3.6	11.6	1.1	-0.3	-3.9
COc1cccc(C2C(=O)N(C3CCCCC3)CC(=O)N2Cc2ccc(F)cc2)c1 (stereo not given)	-20.5	2.0	6.2	5.1	53.2*	/
C=CCOC(=O)CCCCCCCC	/	/	9.9	-3.2	/	-10.8
COc1ccc(C(C)=O)cc1CN1CCCCC1	2.8	4.1	-1.3	4.6	-1.9	-9.1
CCN(CC)S(=O)(=O)c1ccc2c(c1)c(=O)c(C(=O)NCCN(C)CCc1ccccc1)cn2C	55.7*	0.7	15.0	/	-0.5	-8.2
FC(F)(F)c1nnc(-c2ccccc2)nc1Oc1ccc(Cl)cc1Cl	-12.8	-3.7	32.0	0.6	-11.9	/
CCOC(=O)c1cc2c(ccn2C)n1Cc1cc(C)ccc1C	10.4	4.6	4.4	3.3	93.4*	10.0
N#CC(C#N)=Cc1ccc(OCC(=O)N2CCOCC2)cc1	-15.3	28.8	-7.7	10.3	-1.3	8.1
O=C(NCC1CCCN(Cc2ccccc2F)C1)c1cccc(C(F)(F)F)c1 (stereo not given)	66.3*	4.1	1.1	-2.6	61.3*	4.1
CCOC(=O)c1c(NC(=O)c2cc(-c3ccc(Cl)s3)nc3ccccc23)sc(C(N)=O)c1C	-18.1	1.5	/	76.5*	-2.9	14.3
Cc1cc(-c2ccccc2)nc(N/N=C/c2ccc(O)cc2)n1	/	/	14.5	/	/	/
CCCCOc1ccc(C(=O)CCN2CCOCC2)cc1	56.0*	-3.6	9.2	3.1	75.8*	-1.3
CCSc1nnc(NC(=O)NC(C)(C(F)(F)F)C(F)(F)F)s1	3.0	13.1	-4.5	2.6	-3.3	-6.7
COc1ccc(OC)c(CN2CCC(C(=O)N3CCN(c4ccccc4F)CC3)CC2)c1	0.7	-4.6	-5.9	2.3	-12.5	18.7
COc1ccccc1NC(=O)Cc1csc(NC(=S)Nc2ccc(C)cc2)n1	20.4	57.5*	25.4	6.9	19.4	-17.4
CCn1cc(CN2CCCC(CNS(=O)(=O)c3cccc4cccnc34)C2)cn1 (stereo not given)	15.8	4.0	-8.9	3.5	/	4.2
Oc1ccc(/C=N/NC(=S)Nc2cccnc2)c(O)c1	-1.2	-10.8	5.5	63.8	84.3*	74.0
C=CCc1cc(OC)ccc1OCCOCCN1CCc2ccccc2C1	44.0	0.6	16.4	10.0	89.9*	-10.7
CC(C)CCNC(=O)C(=O)Nc1cc2c3c(c1)CCC(=O)N3CCC2	12.1	-1.2	13.4	1.6	/	-5.9
S=C(Nc1ccc(Oc2ccccc2)cc1)NC1CCCCC1	-30.7	53.7*	47.2	-0.7	15.7	-6.4
CC1(C)CC2CC(C)(CN2S(=O)(=O)c2ccc(C(=O)Nc3cc(S(=O)(=O)N4CCOCC4)ccc3Cl)cc2)C1 (stereo not given)	38.4	10.8	20.0	-5.6	98.8*	/
Cc1[nH]c(-c2ccc(F)cc2)cc1C(=O)N1CCN(c2ccc(Cl)cc2)CC1	7.8	53.6*	42.6	-7.2	/	21.6
CN(Cc1ccccc1)C(=O)C1CCCN(Cc2ccc(Cl)cc2)C1 (stereo not given)	37.2	2.3	23.6	0.5	88.8*	16.3
SMILES	T cruzi inh	SKKanGAS inh	Mdm2 MdmX PPI	Beta cell apopt	Lmaj promast	CSC inhib
CCN1C(=O)[C@@H]2[C@@H](c3ccc(SC4CCCCC4)c(OC)c3)N3CCCC[C@@]3(C(=O)OC)[C@@H]2C1=O	/	/	30.9	2.2	/	/
Cc1ccc([N+](=O)[O-])cc1S(=O)(=O)NCCc1cn2ccccc2n1	3.1	1.8	-36.4	1.5	/	-20.3
Clc1nc(-c2cccnc2)nc2scc(-c3ccccc3)c12	10.5	16.4	18.2	-7.8	21.8	12.4
Cc1cc(Br)ccc1-n1[nH]c(C)c(C=Nc2cccc3nsnc23)c1=O	-9.0	4.2	12.8	0.8	-0.2	0.2
Cc1cc(C)cc(N(CCC#N)C(=O)CSc2ncnc3sccc23)c1	/	/	15.5	-12.3	/	-13.4
CCCCCCC(=O)Nc1nc(C)c(-c2csc(Nc3cc(OC)ccc3OC)n2)s1	15.6	5.6	39.0	-4.4	71.3*	1.9
COc1ccccc1NS(=O)(=O)c1cc(NC(=O)Nc2ccc(Cl)cc2Cl)ccc1N1CCCCC1	59.4*	-1.8	42.0	39.8	99.2*	37.5
CC(=NCc1cccc(Cl)c1)c1nc(-c2ccco2)oc1O	2.2	-1.8	5.7	-3.8	26.3	100.2*
O=C(CSc1ccc(-c2ccc(-n3cccn3)cc2)nn1)Nc1ccccc1F	-3.3	-7.4	-1.1	/	/	-14.2
Cc1ccsc1/C=N\NC(=O)c1n[nH]c2c1CCC2	-16.2	6.8	3.4	20.4	4.4	129.7*
Oc1ccccc1-c1nc(NCc2ccco2)c2ccccc2n1	37.1	2.3	3.4	35.6	28.6	13.8
COc1ccc(C(=O)CSc2nnc(CN3CCCCC3)n2-c2ccc(Cl)cc2)cc1OC	-6.4	-9.0	-27.2	-18.7	6.9	140.1*
O=C1NC(=S)S/C1=C\c1ccc(SCc2ccco2)o1	/	/	/	-2.4	-8.4	14.1
Cc1cc(C2=CC(=O)C[C@H](c3ccc4c(c3)OCO4)C2)ccc1F	/	/	2.5	-0.9	/	22.9
O=C1Nc2cc(C(=O)NCCCN3CCCC3)ccc2S/C1=C\c1ccccc1	15.1	7.1	48.8	/	/	-10.1
CCC(=O)Nc1ccc(C(=O)CN2C(=O)NC3(CCOc4ccccc43)C2=O)cc1 (stereo not given)	/	/	-31.1	-2.9	/	/
Nc1ncnc2c1ncn2[C@@H]1O[C@H](CN2CCCS2(=O)=O)[C@@H](O)[C@H]1O	/	/	8.7	-8.7	/	/
COc1cccc(CNC(=O)N2CCN(S(=O)(=O)c3ccc(C)cc3)CC2)c1	-1.1	3.0	14.8	-2.5	/	-19.7
CCOc1ccc2c(c1)-c1c(ssc1=S)C(C)(C)N2C(=O)CSC1=NCCS1	20.6	3.7	21.8	-4.2	96.4*	18.2
COc1cc2cc(CN(Cc3cccs3)C(=S)Nc3cccc(C)c3)c(=O)[nH]c2cc1OC	35.5	29.1	7.4	/	88.1*	30.2
COC(=O)c1cccc(C23CC4(C2)[C@H](CN(Cc2cccnc2)[C@@H]4c2ccccc2)C3c2ccc(C(F)(F)F)cc2)c1 (stereo not given in full)	39.6	15.2	49.2	-3.2	/	20.4
